SMARCA2 act: SMARCA2 function activation, primary screen; MG213 cells, MMTV-luciferase reporter, dexamethasone, overnight; AID 652017; 370,000 compounds, 1% hits; activation, % at 9.1 µM; in the data active means activation above about 7.8%;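 further: 0% = vehicle wells and 100% = reference activator wells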
NR2E3 ag-1: activates human NR2E3 receptor; CHO-S Gal4-NCOR/VP16-NR2E3 two-hybrid, luciferase; inhibition of corepressor binding, % at 3.98 µM; 360,000 compounds, 0.35% hits; Q9Y5X4;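 active means inhibition above the mean of all tested compounds plus 3 SD, cut at about 70% in these data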;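 further: 0% = DMSO with NR2E3 transfected cells and 100% = cells lacking NR2E3 construct; higher means lower luciferase signal from less NR2E3 corepressor binding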
DAX1 inh-1: inhibitors of human orphan nuclear receptor DAX1 (NR0B1); inhibition, % at 6.75 µM; P51843; AID 504766; 340,000 compounds, 0.99% hits; HEK293 Gal4-DAX1 luciferase reporter, luminescence;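 active means inhibition above the mean over all tested compounds plus 3 SD, cut at about 4.2% in these data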;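 further: 0% = DAX1-transfected cells with DMSO and 100% = empty-vector control cells with DMSO; inhibition shows as a rise in luminescence from relieved DAX1 repression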
Target sequence (P51843 207-470 limits assumed): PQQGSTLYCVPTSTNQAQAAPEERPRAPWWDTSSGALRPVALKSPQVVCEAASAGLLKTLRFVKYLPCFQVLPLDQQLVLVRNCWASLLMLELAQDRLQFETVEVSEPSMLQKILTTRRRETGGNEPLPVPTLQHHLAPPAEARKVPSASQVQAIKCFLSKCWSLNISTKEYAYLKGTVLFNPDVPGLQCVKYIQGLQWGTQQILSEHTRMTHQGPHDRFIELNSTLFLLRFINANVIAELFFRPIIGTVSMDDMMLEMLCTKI
DAX1 inh-2: inhibitors of DAX1 repression of SF-1 activated StAR promoter. inhibition, % at 6.8 µM. 370,000 compounds, 1.1% hits. HEK293T StAR-luciferase reporter, SF-1/DAX-1 repression relief. AID 652010;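 active means inhibition above the mean over all tested compounds plus 3 SD, cut at about 3.6% in these data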;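 further: 0% = DAX-1 cells with DMSO and 100% = cells lacking DAX-1 with DMSO; higher inhibition means more luminescence from relief of DAX-1 repression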
JMJD2C inh: blocks human GASC-1 demethylase activity. inhibition, % at 2.35 µM. GST-JMJD2C(1-420) H3K9me3 demethylation, DELFIA europium. AID 2099. 330,000 compounds, 0.069% hits;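 active means more than half of a compound's replicate wells show inhibition beyond 50%, single wells judged on their own value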;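 further: signal counts dimethyl H3K9 product captured on neutravidin plate; 0% = median of DMSO wells and 100% = 0.3 times that DMSO median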
NR2E3 ag-2: NR2E3 (human) agonism; Q9Y5X4; GST-NR2E3/biotin-RetCOR TR-FRET, 1536-well; inhibition of corepressor binding, % at 4.78 µM; 320,000 compounds, 0.12% hits;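 active means percent inhibition above the cutoff of mean plus 3 SD of all tested compounds, set per screening campaign, cut at about 20% in these data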;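 further: 0% = DMSO wells and 100% = biotin wells as full block of FRET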
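Material: NR2E3–RetCOR corepressor complex / Amount: 1.35 nM GST-NR2E3 / Medium: Tris pH 7.5 / Compound: single nominal compound dose of 4.8 µM / Incubation: 5 h at 4 °C / Technique: TR-FRET, Eu(K)-anti-GST donor, streptavidin-D2 acceptor, ex 340, em 617/671 nm / Read-out basis: percent loss of FRET ratio relative to control wells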
DAX1 inh confirm: confirmation of human DAX1 (NR0B1) inhibitors | shares compounds with DAX1 inh-2 | HEK293T StAR-promoter luciferase reporter, SF-1/DAX-1 repression | inhibition, % at 6.8 µM | 2,400 compounds, 87% hits | AID 652134;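 active means inhibition above the average of every tested compound plus 3 SD, cut at about 3.8% in these data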;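 further: 0% = DAX-1 cells with DMSO and 100% = no DAX-1 control cells with DMSO; active compounds raise luminescence by relieving repression of the StAR reporter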
Target sequence (P51843 whole entry, looked up): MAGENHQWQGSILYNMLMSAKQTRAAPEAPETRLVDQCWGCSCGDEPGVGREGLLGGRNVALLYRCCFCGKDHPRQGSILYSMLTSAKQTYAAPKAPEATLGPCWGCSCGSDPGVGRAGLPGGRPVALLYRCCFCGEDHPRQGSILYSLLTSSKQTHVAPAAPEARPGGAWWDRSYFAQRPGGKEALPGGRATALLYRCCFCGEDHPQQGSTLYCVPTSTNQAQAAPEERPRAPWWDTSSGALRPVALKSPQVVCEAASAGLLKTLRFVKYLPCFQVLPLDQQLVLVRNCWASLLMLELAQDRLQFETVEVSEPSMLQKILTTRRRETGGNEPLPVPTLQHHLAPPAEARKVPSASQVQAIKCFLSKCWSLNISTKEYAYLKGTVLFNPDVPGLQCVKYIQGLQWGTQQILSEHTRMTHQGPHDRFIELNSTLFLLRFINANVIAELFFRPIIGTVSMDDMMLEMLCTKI
SF1 mutant ctr: nonselective inhibitor or artifact in SF-1 mutant DAX1 counter-screen; shares compounds with DAX1 inh-2; HEK293 StAR-luciferase, SF-1 AF2 mutant, luminescence; inhibition, % at 6.8 µM; 2,400 compounds, 78% hits; AID 652136;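 active means inhibition above the mean of all tested compounds plus 3 SD, cut at about 3% in these data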;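 further: 0% = DAX-1 transfected cells with DMSO and 100% = cells without DAX-1 with DMSO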
* hit, by the source's call; i = inactive; x = not tested or not shown. Only some compounds are listed: those with a hit (about 3.2% of all), similar ones and a draw of the others.

SMILES	SMARCA2 act	NR2E3 ag-1	DAX1 inh-1	DAX1 inh-2	JMJD2C inh	NR2E3 ag-2	DAX1 inh confirm	SF1 mutant ctr
O=C(Nc1nc2c(F)cc(F)cc2s1)c1ccco1	2	-131	1	5.6*	9	0	11*	6.3*
CC(C)CCn1c(=O)c2sccc2n2c(CCCC(=O)N3CCC(N4CCCCC4)CC3)nnc12	-4	-11	1	4.7*	-10	-1	4.6*	4.1*
O=C(NCCc1c[nH]c2ccccc12)OCc1cn(Cc2ccccc2F)nn1	-1	x	x	-2	x	x	x	x
O=C(Nc1ccc(N2CCCC2)cc1)c1ccccc1F	4	-125	0	4.5*	5	4	7.1*	3.5*
COc1ccc(-c2ccc3ccccc3n2)cc1OC	6	-133	1	5.3*	-9	5	7.4*	3.4*
C#CCN(C1CC1)S(=O)(=O)c1ccccc1Br	3	x	x	0	x	x	x	x
CN(C)c1ccc(-c2nc3ccccc3c(=O)[nH]2)cc1	0	-84	-4	5.0*	-4	1	15*	4.5*
COC(=O)[C@]12C[C@H](CC(=O)NCCCN3CCCC3=O)C(=O)N(Cc3cccc4ccccc34)C1=C[C@H](COCc1ccccc1)O[C@@H]2C	-1	x	x	-1	x	x	x	x
O=[N+]([O-])c1ccc(C=NN2CCCCCC2)cc1	-2	-78	5.6*	6.7*	x	x	6.9*	5.7*
CCC(=O)N1CCc2cc(Br)c(S(=O)(=O)NCCCN(C)Cc3ccccc3)cc21	-3	x	x	1	x	x	x	x
O=C(Cc1cccs1)NNC(=S)NCc1ccco1	0	22	-2	0	-5	1	x	x
COC(=O)[C@]12C[C@H](CC(=O)NCC34CC5CC(CC(C5)C3)C4)C(=O)N(Cc3ccco3)C1=C[C@H](C(C)C)O[C@@H]2C1CC1	-3	x	x	-1	x	x	x	x
O=C(O)c1ccc(NC2=C/C(=N/S(=O)(=O)c3cccs3)c3ccccc3C2=O)cc1	-6	-2	-1	-2	x	x	x	x
COc1cc2c(cc1/C=C/C(=O)O)OC(C)C2 (stereo not drawn)	1	-27	0	0	4	1	x	x
CCOC(=O)C1=NOC(C(C)=O)(C(=O)N2CCOCC2)C1 (stereo not drawn)	-3	x	x	0	x	x	x	x
CC(=O)Nc1ccccc1	-1	-39	1	0	x	x	x	x
COc1ccc2c(c1)CN1C(=O)N(CC(C)C)S(=O)(=O)CC21 (stereo not drawn)	5	x	x	2	x	x	x	x
Cc1ccc(NC(=O)COc2ccccc2[N+](=O)[O-])nc1	7	-137	-1	4.7*	2	3	11*	5.9*
Nc1ccccc1SC1CC(=O)N(c2ccc3c(c2)OCCO3)C1=O (stereo not drawn)	3	-112	2	1	10	-5	x	x
Oc1ccccc1C=NNc1nc2ccccc2s1	-2	-174	4.4*	5.5*	x	x	11*	8.6*
CCOC(=O)CC[C@@]1(C(=O)OCC)C[C@@H](CC(=O)NCCCOC)C(=O)N2CCCC=C21	0	x	x	1	x	x	x	x
COc1ccc(C(=O)CN2CCN(CCN3C(=O)c4cccc5cccc(c45)C3=O)CC2)cc1	2	-7	-1	0	17	-3	x	x
C/C(=N/NC(=O)CSc1nnc(SCc2ccc(C)cc2)s1)c1cccc(O)c1	-11	x	x	-2	x	x	x	x
COC(=O)[C@H]1C[C@@]2(C3C=CC=C3)c3ccccc3N[C@H]2N1	-2	x	x	0	x	x	x	x
CC[C@@]1(C(=O)OC)N[C@H](CN(C)C(=O)Nc2ccc(C(F)(F)F)cc2)[C@@H]2C(=O)N(Cc3ccccc3)C(=O)[C@@H]21	0	-15	-1	5.3*	17	x	1	1
SMILES	SMARCA2 act	NR2E3 ag-1	DAX1 inh-1	DAX1 inh-2	JMJD2C inh	NR2E3 ag-2	DAX1 inh confirm	SF1 mutant ctr
Nc1c(-c2ccccc2)cnc2c(-c3ccccc3)cnn12	7	-106	4.8*	4.9*	27	0	14*	3.6*
Cc1c(C(=O)Nc2ccccn2)sc2nc3n(c(=O)c12)CCC3	2	-142	1	8.8*	13	3	9.8*	6.1*
CN(N=O)c1ccc(C=C2C=Cc3ccccc32)cc1	7	-211	5.0*	6.3*	x	x	12*	6.8*
COc1ccc(N2CCN(S(=O)(=O)c3ccc4c(c3)NC(=O)CS4)CC2)cc1	-4	-5	-1	0	17	-1	x	x
COc1cccc(C(=O)Nc2nnc(SCC(=O)Nc3ccc(NC(C)=O)cc3)s2)c1	7	-10	1	10*	3	5	9.1*	6.6*
COc1ccc(C(=O)O/N=C(\N)c2ccccn2)cc1	-9	-83	-3	0	3	-2	x	x
Cc1cc(NC(=O)Nc2cccc(Cl)c2)n(-c2ccccc2)n1	-3	22	2	0	-4	-1	x	x
CN1CCN(c2nc(-c3cccs3)cc(C(F)(F)F)n2)CC1	-2	-7	0	-1	-12	0	x	x
Cc1ccsc1/C=N/Nc1nc2ccccc2s1	0	-141	3	7.1*	-387	-2	16*	13*
COc1ccc(-c2cc3ccc(OCC(C)=O)cc3oc2=O)cc1	5	-120	3	9.8*	11	5	6.5*	4.5*
Cc1ccc(C)c(NC(=O)c2cc(-c3ccc(Cl)cc3)nc3ccccc23)c1	-4	x	x	0	x	x	x	x
COc1ccc(C2C(C(=O)N3CCN(c4ccccc4C)CC3)CC(=O)N2c2ccc(OC)cc2)cc1 (stereo not drawn)	-1	x	x	-2	x	x	x	x
COc1ccc(NC(=O)c2ccc(NC(=O)c3cccs3)cc2)cc1	-1	-1	0	1	-10	4	x	x
Cc1ccc(C(=O)NC2CCc3ccccc3C2=O)cc1 (stereo not drawn)	4	-69	2	5.5*	-11	2	4.6*	3.3*
Cc1onc(-c2ccccc2)c1C(=O)Nc1ccc(N2CCOCC2)cc1	-2	-39	1	0	3	4	x	x
COc1ccc(NC(=O)O/N=C/c2ccccc2)cc1	4	-68	3	1	33	3	x	x
CCOC(=O)[C@]12CCCC=C1N(Cc1ccc(OC)cc1)C(=O)[C@@H]2CC(=O)N1CCC(c2ccccc2)CC1	-5	x	x	-2	x	x	x	x
CCOc1ncccc1C(=O)Nc1nnc(C(CC)CC)s1	0	-7	2	-1	-3	-1	x	x
Cc1ccc(OCc2cc(C(=O)N3CCN(C4CCCCC4)CC3)no2)cc1C	4	-40	2	6.4*	-6	1	6.5*	4.1*
O=S(=O)(c1ccc(F)cc1)n1c(CN2CCOCC2)nc2ccccc21	-2	x	x	0	x	x	x	x
O=C(NC1CCCCN(Cc2ccc(Cl)cc2)C1=O)c1ccccc1 (stereo not drawn)	-1	x	x	-1	x	x	x	x
COc1ccc(-c2noc(-c3ccccc3F)n2)cc1	2	-141	1	8.5*	5	2	13*	5.5*
COc1ccc2nc(NC(=O)C3CCCO3)sc2c1 (stereo not drawn)	4	-112	4.3*	5.8*	-10	-1	11*	6.1*

Screens as filed in PubChem.
